The target in series [1] is T1, Cytochrome P450 3A4 (Homo sapiens, UniProt P08684). The experiment in a line: Inhibition of CYP3A4 (unknown origin) using midazolam substrate. It counts as ADME. A digest of the protocol:
(§1)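 Reactions stopped with acetonitrile/0.1% formic acid plus labelled internal standard. Metabolite measured by LC-MS area ratio. IC50 by linear interpolation.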

Series [2] has as its target Cytochrome P450 2C19 (Homo sapiens, UniProt P33261). The experiment in a line: Inhibition of CYP2C19 (unknown origin) using (S)-mephentoin substrate. Type of series: ADME. The essentials:
(§2)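 Human liver microsomes with probe substrate and an NADPH-regenerating system in 0.1 M potassium phosphate pH 7.4 at 37 °C, run in duplicate. Inhibitor at 0–20 μM (0–2.5 μM for one compound), eight concentrations. Reactions were stopped with acetonitrile/formic acid containing isotope-labelled internal standard, and metabolite area ratios were compared with and without inhibitor. IC50 was taken by linear interpolation between bracketing concentrations.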

In series [3] the test system is Liver microsome. The experiment in a line: Half life in human liver microsomes by LC-MS/MS analysis. It counts as ADME. A digest of the protocol:
(§3)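 Compound at 1 μM with 1 mg/mL liver microsomes in 100 mM potassium phosphate pH 7.4 at 37 °C with shaking. Reaction started with 1 mM NADPH (final). Aliquots were taken at 0, 5, 10, 20, 40 and 60 min and quenched in acetonitrile. Parallel incubations without NADPH were run.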

For series [4], the target named is T1, Cytochrome P450 3A4. The experiment in a line: Inhibition of CYP3A4 (unknown origin) using testosterone substrate. Type of series: ADME. The essentials: as §1
In series [5] the target is T2, Cytochrome P450 2B6 (Homo sapiens, UniProt P20813).
T2 sequence (P20813 whole entry): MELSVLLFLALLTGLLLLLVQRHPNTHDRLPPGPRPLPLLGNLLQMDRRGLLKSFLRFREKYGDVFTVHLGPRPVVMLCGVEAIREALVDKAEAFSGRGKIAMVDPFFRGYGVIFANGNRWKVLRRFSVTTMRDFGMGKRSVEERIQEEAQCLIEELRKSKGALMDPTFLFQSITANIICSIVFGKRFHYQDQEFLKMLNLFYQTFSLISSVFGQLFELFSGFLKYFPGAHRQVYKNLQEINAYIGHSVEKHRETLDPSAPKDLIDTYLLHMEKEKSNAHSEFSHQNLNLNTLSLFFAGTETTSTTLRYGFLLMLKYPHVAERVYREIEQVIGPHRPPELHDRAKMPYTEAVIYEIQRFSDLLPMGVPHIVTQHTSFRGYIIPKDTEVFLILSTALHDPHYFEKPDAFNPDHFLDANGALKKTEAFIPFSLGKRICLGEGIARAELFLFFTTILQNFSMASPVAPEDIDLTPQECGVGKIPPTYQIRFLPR
The experiment in a line: Inhibition of CYP2B6 (unknown origin) using bupropion substrate. Type of series: ADME. The essentials: as §2

Series [6] addresses T3, Collagenase 3 (Homo sapiens, UniProt P45452). The experiment in a line: Non-competitive inhibition of full-length recombinant human MMP-13 assessed as fTHP-15 substrate hydrolysis.
Series [7] deals with Cytochrome P450 2D6 (Homo sapiens, UniProt P10635). The experiment in a line: Inhibition of CYP2D6 (unknown origin) using dextromethophan substrate. Type of series: ADME. A digest of the protocol: as §2
Chain of Cytochrome P450 2D6 (P10635 whole entry): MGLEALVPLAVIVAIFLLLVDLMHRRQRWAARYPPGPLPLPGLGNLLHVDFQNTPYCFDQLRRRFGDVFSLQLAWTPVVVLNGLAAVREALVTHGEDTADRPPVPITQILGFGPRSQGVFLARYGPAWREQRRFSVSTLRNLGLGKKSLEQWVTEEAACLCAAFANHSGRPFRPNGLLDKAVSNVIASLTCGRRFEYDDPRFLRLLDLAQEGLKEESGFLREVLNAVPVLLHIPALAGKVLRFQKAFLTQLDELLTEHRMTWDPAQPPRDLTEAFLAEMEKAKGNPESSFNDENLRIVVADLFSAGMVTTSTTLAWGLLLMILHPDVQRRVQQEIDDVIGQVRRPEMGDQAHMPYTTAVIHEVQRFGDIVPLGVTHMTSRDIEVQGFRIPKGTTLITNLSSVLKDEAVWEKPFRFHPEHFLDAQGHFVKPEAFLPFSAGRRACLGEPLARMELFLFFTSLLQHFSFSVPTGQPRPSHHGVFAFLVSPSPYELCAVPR
The target in series [8] is T4, Cytochrome P450 2C8 (Homo sapiens, UniProt P10632).
T4 sequence (P10632 whole entry): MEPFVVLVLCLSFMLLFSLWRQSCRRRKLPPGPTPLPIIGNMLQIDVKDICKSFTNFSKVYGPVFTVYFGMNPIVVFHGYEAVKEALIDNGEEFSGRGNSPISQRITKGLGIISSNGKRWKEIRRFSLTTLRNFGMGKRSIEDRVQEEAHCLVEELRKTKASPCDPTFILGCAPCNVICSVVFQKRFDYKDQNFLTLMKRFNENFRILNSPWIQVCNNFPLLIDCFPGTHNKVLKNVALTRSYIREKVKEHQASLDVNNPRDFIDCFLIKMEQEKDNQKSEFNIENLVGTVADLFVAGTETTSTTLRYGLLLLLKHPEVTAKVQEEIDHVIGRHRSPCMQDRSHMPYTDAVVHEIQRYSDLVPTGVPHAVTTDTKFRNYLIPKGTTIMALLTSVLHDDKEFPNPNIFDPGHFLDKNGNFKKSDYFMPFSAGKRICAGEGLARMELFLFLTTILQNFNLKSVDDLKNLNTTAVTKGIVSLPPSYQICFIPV
The experiment in a line: Inhibition of CYP2C8 (unknown origin) using amodiaquine substrate. It counts as ADME. The essentials: as §2

Series [9] concerns the target Cytochrome P450 2C9 (Homo sapiens, UniProt P11712). The experiment in a line: Inhibition of CYP2C9 (unknown origin) using diclofenac substrate. It counts as ADME. A digest of the protocol:
as §2

Series [10] concerns the target T5, Cytochrome P450 1A2 (Homo sapiens, UniProt P05177).
T5 sequence (P05177 whole entry): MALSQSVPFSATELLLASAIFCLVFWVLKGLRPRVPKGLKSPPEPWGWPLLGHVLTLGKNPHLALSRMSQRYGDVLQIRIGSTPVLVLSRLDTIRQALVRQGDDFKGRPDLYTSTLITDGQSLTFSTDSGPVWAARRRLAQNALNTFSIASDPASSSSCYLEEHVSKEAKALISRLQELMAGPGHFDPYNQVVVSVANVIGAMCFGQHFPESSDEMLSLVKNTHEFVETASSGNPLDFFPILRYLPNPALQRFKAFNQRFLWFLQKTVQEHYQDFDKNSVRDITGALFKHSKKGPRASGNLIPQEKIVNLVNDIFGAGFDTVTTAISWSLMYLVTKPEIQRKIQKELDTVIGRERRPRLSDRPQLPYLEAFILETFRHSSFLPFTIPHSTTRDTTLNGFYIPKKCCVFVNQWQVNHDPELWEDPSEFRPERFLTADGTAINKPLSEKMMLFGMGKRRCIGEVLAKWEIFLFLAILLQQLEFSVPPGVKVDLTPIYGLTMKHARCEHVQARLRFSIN
The experiment in a line: Inhibition of CYP1A2 (unknown origin) using tacrin substrate. It counts as ADME. A digest of the protocol:
as §2

The target in series [11] is T3, Collagenase 3. The experiment in a line: Inhibition of full-length recombinant human MMP-13 assessed as bovine type-2 collagen hydrolysis after 22 hrs by fluorescence assay.
Series [12] deals with Liver. The experiment in a line: Half life in mouse liver microsomes by LC-MS/MS analysis. It counts as ADME. The essentials:
as §3

In series [13] the test system is Liver microsome. The experiment in a line: Half life in rat liver microsomes by LC-MS/MS analysis. It counts as ADME. The essentials:
as §3

In series [14] the target is T3, Collagenase 3. The experiment in a line: Competitive inhibition of full-length recombinant human MMP-13 assessed as fTHP-15 substrate hydrolysis by Lineweaver-Burke plot analysis. The essentials:
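Pro-MMP-13 activated with 1 mM APMA for 2 h at 37 °C. Enzyme at 4 nM was incubated with fTHP-15 at 2–25 μM and varying inhibitor in Tris pH 7.5/NaCl/CaCl2/Brij-35 buffer at room temperature. Fluorescence was read at ex 324/em 393 nm, and rates were taken from the linear portion. Mechanism was assigned by a mixed-model nonlinear fit (α parameter) and confirmed by Lineweaver–Burke plots.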

In series [15] the target is T3, Collagenase 3. Conditions: 50 uM.

The record followed here is ChEMBL document CHEMBL3352788, “Characterization of selective exosite-binding inhibitors of matrix metalloproteinase 13 that prevent articular cartilage degradation in vitro” (J Med Chem, 2014).

Structures are written as SMILES. Where only a bound is given, the exact number is not on record here.

T1 sequence (P08684 whole entry): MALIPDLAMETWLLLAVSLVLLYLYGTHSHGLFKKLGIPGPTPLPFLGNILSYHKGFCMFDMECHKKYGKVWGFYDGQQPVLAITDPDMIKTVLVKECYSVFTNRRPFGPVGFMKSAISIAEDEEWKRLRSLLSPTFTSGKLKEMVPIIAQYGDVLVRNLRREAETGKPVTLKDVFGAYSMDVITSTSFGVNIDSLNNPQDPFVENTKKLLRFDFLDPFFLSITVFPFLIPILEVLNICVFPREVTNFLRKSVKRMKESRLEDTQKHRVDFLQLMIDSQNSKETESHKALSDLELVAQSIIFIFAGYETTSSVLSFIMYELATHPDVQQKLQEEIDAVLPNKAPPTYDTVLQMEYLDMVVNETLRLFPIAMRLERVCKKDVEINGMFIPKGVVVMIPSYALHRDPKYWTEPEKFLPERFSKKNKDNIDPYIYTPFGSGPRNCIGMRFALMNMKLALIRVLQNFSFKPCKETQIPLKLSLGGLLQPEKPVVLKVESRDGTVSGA
Chain of Cytochrome P450 2C9 (P11712 whole entry): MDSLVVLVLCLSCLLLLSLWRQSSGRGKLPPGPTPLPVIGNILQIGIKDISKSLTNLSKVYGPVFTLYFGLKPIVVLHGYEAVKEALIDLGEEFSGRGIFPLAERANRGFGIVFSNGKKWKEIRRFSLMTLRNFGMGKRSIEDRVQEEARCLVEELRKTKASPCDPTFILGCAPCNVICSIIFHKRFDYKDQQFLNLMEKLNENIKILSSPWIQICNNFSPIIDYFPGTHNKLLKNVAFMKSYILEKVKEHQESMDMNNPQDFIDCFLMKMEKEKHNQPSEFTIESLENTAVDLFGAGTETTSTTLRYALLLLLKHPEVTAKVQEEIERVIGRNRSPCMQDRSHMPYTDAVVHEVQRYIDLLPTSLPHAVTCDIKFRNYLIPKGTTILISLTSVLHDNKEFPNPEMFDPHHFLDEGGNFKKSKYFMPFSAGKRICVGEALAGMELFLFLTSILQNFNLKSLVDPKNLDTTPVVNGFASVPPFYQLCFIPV
Chain of Cytochrome P450 2C19 (P33261 whole entry): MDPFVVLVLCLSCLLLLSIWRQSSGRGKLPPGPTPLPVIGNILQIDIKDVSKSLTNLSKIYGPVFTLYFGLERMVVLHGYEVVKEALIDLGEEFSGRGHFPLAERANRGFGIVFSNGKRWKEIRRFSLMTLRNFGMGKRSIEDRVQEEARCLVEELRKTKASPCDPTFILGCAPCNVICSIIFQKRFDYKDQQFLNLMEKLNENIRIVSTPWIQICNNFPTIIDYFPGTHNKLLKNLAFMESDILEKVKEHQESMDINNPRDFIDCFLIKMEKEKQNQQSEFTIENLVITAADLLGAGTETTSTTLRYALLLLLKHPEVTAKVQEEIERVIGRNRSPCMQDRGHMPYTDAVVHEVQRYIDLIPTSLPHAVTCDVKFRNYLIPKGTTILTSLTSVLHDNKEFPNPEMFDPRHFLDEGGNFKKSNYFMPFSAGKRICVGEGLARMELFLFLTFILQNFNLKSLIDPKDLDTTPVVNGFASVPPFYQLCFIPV

`Cc1ccc(CSc2nc3c(c(=O)[nH]2)CCC3)cc1`: the half-inhibitory concentration (IC50) in series [1] was > 20 µM; in series [2] it was 7.9 µM; in series [4], > 20 µM; in [5] it was > 20 µM; in series [6], 2.4 µM; in series [7] it was > 20 µM. The IC50 was > 20 µM in series [8], 8.8 µM in series [9], 3.7 µM in series [10] and 0.4 µM in series [11]. The molecule further showed a t1/2 in [3] of 7.3 min.
As to `CCN(CC)CCNC(=O)c1c(C)[nH]c(/C=C2\C(=O)Nc3ccc(F)cc32)c1C` [SUNITINIB], the t1/2 in [3] is on record as 44.1 min; in series [12] it was 12.3 min; in series [13] it was 26.5 min.
As to `CC(=O)NO`, the Kb in series [14] is 1200 µM.
`O=C(O)CN(CCN(CC(=O)O)CC(=O)O)CC(=O)O` yielded an inhibition in series [15] of 70%.
